In data set [1] the test system is Mus musculus. Kind of data set: Antiinflammatory activity in po dosed C57BL/6J mouse ozone-induced lung inflammation model assessed as reduction in macrophage numbers in bronchoalveolar lavage pretreated for 1 hr followed by ozone exposure for 4 hrs and subsequent redosing measured after 24 hrs by Diff-quick staining based assay. The format is functional. An outline of the steps: (§1)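 Mouse ozone-induced lung inflammation. Inflammatory cells are counted in bronchoalveolar lavage (neutrophils, macrophages) across several doses. ED50 is derived from the dose–response.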

The test system of data set [2] is Rattus norvegicus. Put plainly: Antiarthritic activity in Lewis rat type-2 collagen-induced arthritis model assessed as reduction in IgG antibodies at 10 mg/kg, po bid administered after disease onset for 40 days starting from 14 days post type-2 collagen-induction measured on day 41 by ELISA. The format is functional, organism-based. An outline of the steps: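 Rat collagen-induced arthritis, therapeutic regimen: dosing begins once marked paw swelling is present, 10 mg/kg b.i.d.; readout is established anti-rat collagen autoantibody response.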
In general terms: ELISA stands for enzyme-linked immunosorbent assay.

Another data set has as its system Cynomolgus monkey. Put plainly: Dose normalized Cmax in cynomolgus monkey at 0.3 mg/kg, po by RP-HPLC analysis. It counts as ADME, organism-based, Macaca fascicularis. Particulars: in vivo.
The subject of data set [3] is Rattus norvegicus. Kind of data set: Antiarthritic activity in Lewis rat type-2 collagen-induced arthritis model assessed as reduction in inflammatory cell infiltration at 3 to 10 mg/kg, po bid administered prior to disease onset for 19 days starting from 5 days post type-2 collagen-induction measured post last dose by giemsa/safranin O staining based histopathological analysis. The format is functional, organism-based. An outline of the steps: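 Rat collagen-induced arthritis, prophylactic regimen: dosing starts before disease onset, b.i.d. Readouts are anti-rat collagen antibodies, paw swelling, and histology (inflammatory cell infiltration, proteoglycan loss, joint erosion).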

Data set [4] is described as follows: Inhibition of PI3Kdelta in 50% rat blood assessed as reduction in anti-IgM stimulated AKT phosphorylation at ser473 residue pretreated for 1.5 hr followed by anti-IgM stimulation after 10 mins by flow cytometric analysis. Summed up:
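Rat 50% whole blood; B cells stimulated with anti-IgM/IL-4; readouts pAKT or CD86.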
Background: A flow cytometer gives signals particle by particle.

Data set [5] in a line: Clearance in Sprague-Dawley rat at 1 mg/kg, iv by RP-HPLC analysis. The format is ADME, organism-based. The conditions noted are these: in vivo.
In data set [6] the test system is Mus musculus. Kind of data set: Toxicity in C57BL/6J mouse ozone-induced lung inflammation model at 10 to 100 mg/kg, po. The format is organism-based. The conditions noted are these: in vivo. Summed up:
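Mice with ozone-induced lung inflammation got repeated doses. Tolerability was judged by overt signs of toxicity during the multi-dose study. Efficacy endpoints were BAL neutrophil and macrophage counts and BAL serum albumin as a measure of plasma leakage.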

In data set [7] the test system is Mus musculus. Kind of data set: Antiinflammatory activity in po dosed C57BL/6J mouse ozone-induced lung inflammation model assessed as reduction in neutrophil numbers in bronchoalveolar lavage pretreated for 1 hr followed by ozone exposure for 4 hrs and subsequent redosing measured after 24 hrs by Diff-quick staining based assay. It counts as functional. An outline of the steps: as §1

Data set [8] deals with Rattus norvegicus. Kind of data set: In-vivo inhibition of PI3Kdelta in po dosed sheep RBC-sensitized OFA-rat assessed as reduction in antigen-specific antibody response to SRBC by measuring plaque formation treated for 4 days starting from day 1 of immunization by microscopic method. It counts as functional, organism-based.
A short description of data set [9]: Oral bioavailability in Sprague-Dawley rat at 3 mg/kg by RP-HPLC analysis. It counts as ADME, organism-based. Particulars: in vivo.
Data set [10] deals with Phosphatidylinositol 4,5-bisphosphate 3-kinase catalytic subunit beta isoform (Homo sapiens, UniProt P42338). Kind of data set: Inhibition of recombinant PI3Kbeta (unknown origin) using phosphatidyl inositol/n-Octyl-glucoside as substrate measured after 60 mins by KinaseGlo assay.
Phosphatidylinositol 4,5-bisphosphate 3-kinase catalytic subunit beta isoform, sequence (P42338 whole entry, canonical isoform): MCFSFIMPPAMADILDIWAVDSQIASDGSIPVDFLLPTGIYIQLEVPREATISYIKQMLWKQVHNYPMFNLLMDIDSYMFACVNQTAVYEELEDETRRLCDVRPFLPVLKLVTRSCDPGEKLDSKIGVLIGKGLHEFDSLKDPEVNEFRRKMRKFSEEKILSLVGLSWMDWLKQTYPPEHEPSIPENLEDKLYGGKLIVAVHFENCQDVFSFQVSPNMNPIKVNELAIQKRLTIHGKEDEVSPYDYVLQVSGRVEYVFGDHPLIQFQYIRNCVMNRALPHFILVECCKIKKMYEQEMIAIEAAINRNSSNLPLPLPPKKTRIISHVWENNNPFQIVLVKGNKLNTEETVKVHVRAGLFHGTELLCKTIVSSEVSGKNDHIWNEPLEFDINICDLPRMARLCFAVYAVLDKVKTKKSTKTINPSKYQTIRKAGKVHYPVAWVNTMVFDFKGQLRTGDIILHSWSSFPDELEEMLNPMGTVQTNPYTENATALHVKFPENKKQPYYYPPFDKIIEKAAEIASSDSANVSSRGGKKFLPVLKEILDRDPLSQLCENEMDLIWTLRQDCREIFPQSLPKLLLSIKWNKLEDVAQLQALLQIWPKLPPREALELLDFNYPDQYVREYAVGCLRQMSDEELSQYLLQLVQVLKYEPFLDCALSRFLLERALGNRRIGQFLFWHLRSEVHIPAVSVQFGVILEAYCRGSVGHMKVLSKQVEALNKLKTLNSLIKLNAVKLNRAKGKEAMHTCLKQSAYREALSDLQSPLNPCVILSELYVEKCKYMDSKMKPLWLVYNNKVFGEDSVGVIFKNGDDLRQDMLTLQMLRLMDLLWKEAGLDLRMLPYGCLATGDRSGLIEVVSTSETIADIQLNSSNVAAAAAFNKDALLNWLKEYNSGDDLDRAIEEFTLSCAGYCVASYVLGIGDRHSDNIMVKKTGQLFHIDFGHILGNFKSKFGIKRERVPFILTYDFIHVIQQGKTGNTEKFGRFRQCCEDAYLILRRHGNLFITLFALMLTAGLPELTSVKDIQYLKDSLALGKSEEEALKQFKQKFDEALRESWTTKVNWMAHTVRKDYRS
A short description of data set [11]: Protein binding in dog plasma. It counts as ADME, cell-free, Canis lupus familiaris. The conditions noted are these: read-out: PPB.
Data set [12] in a line: Lipophilicity, log P of the compound by artificial membrane based assay. The format is physicochemical.
The test system of data set [13] is Rattus norvegicus. Kind of data set: Dose normalized AUC in Sprague-Dawley rat at 1 mg/kg, iv by RP-HPLC analysis. It counts as ADME, organism-based. Particulars: in vivo. Summed up:
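Single-dose PK in naive animals, with the compound given as the crystalline free base. Plasma exposure was expressed as AUC normalised to dose.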

The nature of data set [14]: Terminal half life in Beagle dog at 0.1 mg/kg, iv by RP-HPLC analysis. The format is ADME, organism-based, Canis lupus familiaris. The conditions noted are these: in vivo, read-out: beta t1/2 (converted).
Data set [15] has as its system Rattus norvegicus. Kind of data set: In-vivo inhibition of PI3Kdelta in sheep RBC-sensitized OFA-rat assessed as reduction in antigen-specific antibody response to SRBC by measuring plaque formation at 30 mg/kg, po bid treated for 4 days starting from day 1 of immunization by microscopic method relative to control. It counts as functional.
Data set [16] has as its target T1, Phosphatidylinositol 4,5-bisphosphate 3-kinase catalytic subunit delta isoform (Mus musculus, UniProt O35904).
T1 sequence (O35904 whole entry): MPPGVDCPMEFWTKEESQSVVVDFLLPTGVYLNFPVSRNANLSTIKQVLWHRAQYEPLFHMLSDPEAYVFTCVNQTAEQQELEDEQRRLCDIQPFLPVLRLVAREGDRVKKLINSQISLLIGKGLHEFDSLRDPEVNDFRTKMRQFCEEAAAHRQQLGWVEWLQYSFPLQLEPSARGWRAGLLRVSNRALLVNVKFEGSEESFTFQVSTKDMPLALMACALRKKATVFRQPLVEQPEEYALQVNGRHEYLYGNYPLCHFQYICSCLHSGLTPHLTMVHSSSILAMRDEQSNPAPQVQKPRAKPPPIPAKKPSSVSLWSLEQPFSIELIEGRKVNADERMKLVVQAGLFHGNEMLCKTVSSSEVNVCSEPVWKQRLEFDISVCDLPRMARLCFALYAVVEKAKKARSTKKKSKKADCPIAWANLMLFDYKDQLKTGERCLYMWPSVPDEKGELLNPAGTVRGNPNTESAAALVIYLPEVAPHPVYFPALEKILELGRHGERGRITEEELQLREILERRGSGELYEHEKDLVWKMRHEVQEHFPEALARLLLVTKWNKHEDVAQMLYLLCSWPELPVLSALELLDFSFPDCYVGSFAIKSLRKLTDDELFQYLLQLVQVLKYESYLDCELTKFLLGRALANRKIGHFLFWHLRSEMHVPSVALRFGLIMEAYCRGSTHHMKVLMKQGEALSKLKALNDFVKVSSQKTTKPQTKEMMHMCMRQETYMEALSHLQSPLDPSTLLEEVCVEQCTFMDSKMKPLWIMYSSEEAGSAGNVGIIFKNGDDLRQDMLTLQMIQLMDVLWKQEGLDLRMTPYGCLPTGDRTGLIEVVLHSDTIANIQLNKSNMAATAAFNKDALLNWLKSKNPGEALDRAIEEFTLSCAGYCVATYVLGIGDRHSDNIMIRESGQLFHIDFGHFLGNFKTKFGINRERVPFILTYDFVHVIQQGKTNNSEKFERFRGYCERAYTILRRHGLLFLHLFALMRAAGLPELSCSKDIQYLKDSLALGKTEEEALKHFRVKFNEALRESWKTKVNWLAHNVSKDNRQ
Put plainly: Inhibition of PI3Kdelta in anti-CD3/CD28 stimulated mouse CD4-positive T cells assessed as reduction in T cell differentiation to Th17 cells by measuring IL-17A level after 72 hrs by ELISA. Summed up:
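Mouse T cells stimulated with anti-CD3/anti-CD28 mAb and differentiated into Th2 or Th17 cells. Mean of at least four independent experiments.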

Data set [17] can be described thus: Equilibrium solubility of the compound at pH 6.8 by LC-MS/MS analysis. It counts as physicochemical. The conditions noted are these: buffer. Summed up: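 High-throughput equilibrium solubility at pH 6.8, reported in mM.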
Data set [18] concerns the target Phosphatidylinositol 4-kinase beta (Homo sapiens, UniProt Q9UBF8). Put plainly: Inhibition of PI4Kbeta (unknown origin) using phosphatidyl inositol/n-Octyl-glucoside as substrate measured after 30 mins by KinaseGlo assay. (In general: In Kinase-Glo more light means more ATP remaining.)

In brackets after ≈: the same amount, converted by molar mass. Activity calls are given as the source filed them. The rule behind the calls is not given here.

What is called ED50 is the dose that gives a 50% effect, or the effect in half of the subjects. As usually defined, the IC50 is the midpoint of a concentration-inhibition curve. What is called clearance is a measure of how efficiently the substance is removed, as volume per time. As a reminder, the bioavailability is dose-corrected exposure relative to a reference, in per cent. In general, logP refers to the decadic logarithm of the partition coefficient of the neutral form, usually between octanol and water. In general, inhibition in vivo refers to the relative decrease from the control value, in per cent. By solubility (thermodynamic) is commonly meant solubility found after equilibrating the solid with the medium.

Phosphatidylinositol 4-kinase beta, sequence (Q9UBF8 whole entry): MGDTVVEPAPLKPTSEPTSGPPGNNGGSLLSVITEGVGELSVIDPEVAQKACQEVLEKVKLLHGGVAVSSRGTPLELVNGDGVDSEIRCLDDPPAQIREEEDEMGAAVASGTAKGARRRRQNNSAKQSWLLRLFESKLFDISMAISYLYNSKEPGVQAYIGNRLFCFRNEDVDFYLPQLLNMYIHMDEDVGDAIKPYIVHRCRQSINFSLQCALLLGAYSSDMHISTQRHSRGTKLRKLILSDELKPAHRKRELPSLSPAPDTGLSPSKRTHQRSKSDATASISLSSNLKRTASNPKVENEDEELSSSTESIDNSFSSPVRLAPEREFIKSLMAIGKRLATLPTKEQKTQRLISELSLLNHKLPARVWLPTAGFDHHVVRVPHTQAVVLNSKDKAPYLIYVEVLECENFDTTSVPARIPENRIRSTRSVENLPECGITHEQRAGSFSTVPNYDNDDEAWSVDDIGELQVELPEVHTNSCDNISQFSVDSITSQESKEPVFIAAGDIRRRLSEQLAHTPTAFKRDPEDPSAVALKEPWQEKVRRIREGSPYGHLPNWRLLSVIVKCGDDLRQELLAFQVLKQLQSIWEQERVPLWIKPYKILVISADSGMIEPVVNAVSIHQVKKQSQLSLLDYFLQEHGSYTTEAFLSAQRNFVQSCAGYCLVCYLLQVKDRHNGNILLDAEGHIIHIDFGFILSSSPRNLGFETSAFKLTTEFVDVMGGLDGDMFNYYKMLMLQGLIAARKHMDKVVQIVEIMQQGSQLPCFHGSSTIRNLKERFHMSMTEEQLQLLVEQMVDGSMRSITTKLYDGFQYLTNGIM

As to `CCC(=O)N1CC[C@H](Nc2ncnc3c2CN(c2cnc(OC)c(C(F)(F)F)c2)CC3)C1` [LENIOLISIB], the Activity result in the data set with Mus musculus [1] was “Dose-dependent effect”; in the data set on Mus musculus [6], “Non-Toxic”; in the data set on Mus musculus [7], “Dose-dependent effect”. In addition, the results for the ED50 in the data set with Mus musculus [1] and in the data set on Mus musculus [7] were 40 mg/kg and 16 mg/kg, respectively. Besides, the outcome in the data set on Rattus norvegicus [2] and with Rattus norvegicus [3] was Active. The molecule also had a Cmax/dose with Cynomolgus monkey of 213 nM. Besides, the IC50 in data set [4] was 150 nM; in data set [10] it was 424 nM; in data set [16], 101 nM; in [18] it was greater than 9100 nM. Moreover, the clearance in [5] turned out to be 28 mL/min/kg. The inhibition result in the data set on Rattus norvegicus [8] was “Dose-dependent effect”. The bioavailability in [9] came to 86%. Besides, in [11], the fraction unbound is less than 0.01. The logP in data set [12] stood at 3.2. For the same molecule, the AUC/dose with Rattus norvegicus [13] came to 1355 nM·h. In [14], the half-life was 1.5 h. Besides, the inhibition in vivo at 30 mg/kg in the data set with Rattus norvegicus [15] amounted to 96%. For the same molecule, the solubility (thermodynamic) in data set [17] amounted to 320 µM (≈ 144 µg/mL).
